Source: ChEMBL document CHEMBL1139851, “Synthesis and SAR of [1,2,4]triazolo[1,5-a]pyrimidines, a class of anticancer agents with a unique mechanism of tubulin inhibition” (J Med Chem, 2007)
The source made the active and inactive calls. No cut-off for these calls is given here.

Experiments:
[1] = tested on: HeLa; assay: Induction of apoptosis in HeLa cells assessed as increase in sub-G1 population at 1 uM; assay type: functional, cell-based; details: Homo sapiens
[2] = tested on: COLO 205; assay: Cytotoxicity against COLO205 cells; assay type: cell-based; details: Homo sapiens
How it was run: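 MTS cytotoxicity assay in COLO 205 cells. Trypsinized cells were plated at 1000/well and preincubated about 24 h at 37 °C in 5% CO2. Compounds were added as nine serial 2-fold DMSO dilutions, final top concentration typically 5 µM, and cells were cultured 3 days. Absorbance was normalized to a time-0 plate. IC50 was read from a 10-concentration dose-response curve run in triplicate.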

[3] = Ratio of IC50 for KBV1 cells to IC50 for KB cells; assay type: functional, Homo sapiens
How it was run: (§1)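 Resistance ratio is IC50 on KB 8.5 or KB V1 cells divided by IC50 on parental KB cells, each from 10-concentration duplicate dose-response curves.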

[4] = tested on: KB; assay: Antiproliferative activity against KB cells expressing MDR1; assay type: functional, cell-based; details: Homo sapiens
How it was run: (§2)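 KB, KB 8.5 and KB V1 lines differ in P-gp (MDR1) level. Growth-inhibition IC50 was taken from a dose-response curve at 10 concentrations in duplicate.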

[5] = Antiproliferative activity against KBV1 cells expressing MDR1; assay type: functional, cell-based; details: Homo sapiens, KB-V1; how it was run: as §2
[6] = tested on: KB; assay: Ratio of IC50 for KB8.5 cells to IC50 for KB cells; assay type: functional, Homo sapiens; how it was run: as §1
[7] = tested on: U-87MG ATCC; assay: Antitumor activity against U87-MG cells xenografted in iv dosed athymic nu/nu mouse; assay type: functional, organism-based; details: Homo sapiens
How it was run: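 Female athymic nu/nu mice received 1 × 10⁶ U87-MG cells subcutaneously in the flank. Once tumors reached 80-120 mg they were randomized into groups of 5-10. Compound was given iv in Klucel or 0.9% saline; controls got vehicle alone. Tumor volume was (length × width²)/2, compared with vehicle by one-sided Student's t-test, p ≤ 0.05.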

[8] = Antiproliferative activity against KB8.5 cells expressing MDR1; assay type: functional, cell-based; details: Homo sapiens; how it was run: as §2
[9] = tested on: U-87MG ATCC; assay: Antitumor activity against U87-MG cells xenografted in orally dosed athymic nu/nu mouse; assay type: functional, organism-based; details: Homo sapiens
How it was run: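 U87-MG flank xenografts (1 × 10⁶ cells, subcutaneous) were grown in female athymic nu/nu mice and staged at 80-120 mg. Compound was given by oral gavage on days 0 and 7 after staging. Controls received Klucel vehicle […], with nine animals per group. Tumor volume was (length × width²)/2, tested by one-sided Student's t-test.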

[10] = tested on: HeLa; assay: Induction of apoptosis in HeLa cells assessed as effect on sub-G1 population; assay type: functional, cell-based; details: Homo sapiens
[11] = Metabolic stability in mouse liver microsomes; assay type: ADME, Microsome
[12] = target: T1, Tubulin (Homo sapiens) (UniProt P68371+Q9H4B7+P0DPH7+P68366+Q13509+Q71U36+P04350+Q3ZCM7+P07437+P68363+Q9BQE3+Q6PEY2+Q13885+Q9BVA1+Q9BUF5); assay: Induction of tubulin polymerization in absence of GTP; assay type: protein-complex assay
[13] = Oral bioavailability in rat; assay type: ADME, organism-based; details: in vivo
[14] = tested on: HeLa; assay: Induction of apoptosis in HeLa cells assessed as increase in sub-G1 population at 35 nM; assay type: functional, cell-based; details: Homo sapiens
[15] = tested on: A549; assay: Antitumor activity against A549 cells xenografted in athymic nu/nu mouse after iv administration; assay type: functional, organism-based
How it was run: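 Female athymic nu/nu mice were implanted subcutaneously in the flank with 1 × 10⁷ A549 cells. Animals were staged at about 300 (mm³/mg), then randomized into groups of 5-10. Dosing was iv on days 0, 7, 14 and 21, in Klucel or 0.9% saline; controls got vehicle. Tumor volume was (length × width²)/2. Analysis used a one-sided Student's t-test, p ≤ 0.05.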

[16] = Solubility in water at pH 6.74; assay type: physicochemical
[17] = Half life in rat; assay type: ADME, organism-based; details: in vivo
[18] = Volume of distribution in rat; assay type: ADME, organism-based; details: in vivo, read-out: Vdss
[19] = tested on: HeLa; assay: Mitotic block in HeLa cells assessed as increase in G2/M peak by flow cytometry at >35 nM; assay type: functional, cell-based; details: Homo sapiens
[20] = Metabolic stability in rat liver microsomes; assay type: ADME, Microsome
[21] = target: T1, Tubulin (Homo sapiens); assay: Displacement of [3H]vinblastine from tubulin; assay type: protein-complex assay
[22] = Solubility in water at pH 5.48; assay type: physicochemical
[23] = target: T1, Tubulin (Homo sapiens); assay: Induction of MAP-rich tubulin polymerization at 2.7 uM; assay type: protein-complex assay
[24] = species on record: Homo sapiens; assay: Displacement of [3H]paclitaxel from microtubules
[25] = Clearance in rat; assay type: ADME, organism-based; details: in vivo
[26] = target: T1, Tubulin (Homo sapiens); assay: Displacement of [3H]colchicine from tubulin; assay type: protein-complex assay

CC(=O)O[C@@]12CO[C@@H]1C[C@H](O)[C@@]1(C)C(=O)[C@H](O)C3=C(C)[C@@H](OC(=O)[C@H](O)[C@@H](NC(=O)OC(C)(C)C)c4ccccc4)C[C@@](O)([C@@H](OC(=O)c4ccccc4)[C@H]21)C3(C)C
Activity [1]: Active

C[C@H](Nc1c(-c2c(F)cc(OCCCN3CCC3)cc2F)c(Cl)nc2ncnn12)C(F)(F)F
IC50 [2]: 326 nM

C[C@H](Nc1c(-c2c(F)cc(OCCCN(C)C)cc2F)c(Cl)nc2ncnn12)C(F)(F)F.Cl
Ratio IC50 [3]: 6.1 | IC50 [4]: 18.7 nM | IC50 [5]: 114 nM | Ratio IC50 [6]: 1.8 | IC50 [2]: 56 nM | Activity [7]: Active | IC50 [8]: 33 nM | Activity [9]: Active

C[C@H](Nc1c(-c2ccc(OCCCN(C)C)cc2F)c(Cl)nc2ncnn12)C(F)(F)F
IC50 [2]: 262 nM

CCN(C)CCCOc1cc(F)c(-c2c(Cl)nc3ncnn3c2N[C@@H](C)C(F)(F)F)c(F)c1
IC50 [2]: 48 nM

C[C@H](Nc1c(-c2c(F)cc(OCCCN)cc2F)c(Cl)nc2ncnn12)C(F)(F)F
IC50 [2]: 452 nM

C[C@H](Nc1c(-c2c(F)cc(OCCCN3CCCC3)cc2F)c(Cl)nc2ncnn12)C(F)(F)F
IC50 [2]: 44 nM | Activity [7]: Active | Activity [9]: Active

CC[C@]1(O)C[C@H]2CN(CCc3c([nH]c4ccccc34)[C@@](C(=O)OC)(c3cc4c(cc3OC)N(C=O)[C@H]3[C@@](O)(C(=O)OC)[C@H](OC(C)=O)[C@]5(CC)C=CCN6CC[C@]43[C@@H]65)C2)C1 [VINCRISTINE]
Activity [10]: inactive | Ratio IC50 [6]: 26 | IC50 [8]: 58 nM

CCOCCCOc1cc(F)c(-c2c(Cl)nc3ncnn3c2N[C@@H](C)C(F)(F)F)c(F)c1
IC50 [2]: 269 nM

C[C@H](Nc1c(-c2c(F)cc(F)cc2F)c(Cl)nc2ncnn12)C(F)(F)F
IC50 [2]: 267 nM

Fc1cc(F)c(-c2c(Cl)nc3ncnn3c2NCC(F)(F)F)c(F)c1
IC50 [2]: 372 nM

C[C@H](Nc1c(-c2c(F)cc(OCCN3CCOCC3)cc2F)c(Cl)nc2ncnn12)C(F)(F)F
IC50 [2]: 245 nM

C[C@H](Nc1c(-c2c(F)cc(OCCCN3CCOCC3)cc2F)c(Cl)nc2ncnn12)C(F)(F)F
IC50 [2]: 51 nM | Activity [7]: Active | Activity [9]: Active

C[C@H](Nc1c(-c2c(F)ccc(OCCCN(C)C)c2F)c(Cl)nc2ncnn12)C(F)(F)F
IC50 [2]: 785 nM

C[C@H](Nc1c(-c2c(F)cc(SCCCN(C)C)cc2F)c(Cl)nc2ncnn12)C(F)(F)F
IC50 [2]: 192 nM

C[C@H](Nc1c(-c2c(F)ccc(OCCN(C)C)c2F)c(Cl)nc2ncnn12)C(F)(F)F
IC50 [2]: 1570 nM

C[C@H](Nc1c(-c2c(F)cc(OCCCCCO)cc2F)c(Cl)nc2ncnn12)C(F)(F)F
IC50 [2]: 214 nM

C[C@H](Nc1c(-c2c(F)cc(OCCO)cc2F)c(Cl)nc2ncnn12)C(F)(F)F
IC50 [2]: 422 nM

C[C@H](Nc1c(-c2c(F)cc(OCCN(C)C)cc2F)c(Cl)nc2ncnn12)C(F)(F)F
IC50 [2]: 581 nM

C[C@H](Nc1c(-c2c(F)cc(N(C)CCCN(C)C)cc2F)c(Cl)nc2ncnn12)C(F)(F)F
IC50 [2]: 1670 nM

C[C@H](Nc1c(-c2c(F)cc(F)cc2F)c(Br)nc2ncnn12)C(F)(F)F
IC50 [2]: 232 nM

CNCCCOc1cc(F)c(-c2c(Cl)nc3ncnn3c2N[C@@H](C)C(F)(F)F)c(F)c1.Cl
half-life [11]: 7.22 h | Activity [12]: Active | Ratio IC50 [3]: 41.5 | bioavailability [13]: 61% | IC50 [4]: 23 nM | Activity [14]: Active | IC50 [5]: 953 nM | Tumour inhibition [15]: Active | solubility [16]: 890 µg/mL | half-life [17]: 13 h | Vd [18]: 14 L/kg | Activity [19]: Active | Ratio IC50 [6]: 2.9 | half-life [20]: 1.47 h | IC50 [2]: 31 nM | Activity [21]: Active | solubility [22]: 7990 µg/mL | Activity [7]: Active | Activity [23]: Active | Activity [24]: inactive | clearance [25]: 14 mL/min/kg | Activity [26]: inactive | IC50 [8]: 67 nM | Activity [9]: Active

CN(C)CCCOc1cc(F)c(-c2c(Cl)nc3ncnn3c2NCC(F)(F)F)c(F)c1.Cl
Ratio IC50 [3]: 14 | IC50 [4]: 18.7 nM | IC50 [5]: 263 nM | Ratio IC50 [6]: 2 | IC50 [2]: 53 nM | Activity [7]: Active | IC50 [8]: 38 nM | Activity [9]: Active

C[C@@H](Nc1c(-c2c(F)cc(F)cc2F)c(Cl)nc2ncnn12)C(F)(F)F
IC50 [2]: 705 nM

C[C@H](Nc1c(-c2c(F)cc(OCCCN3CCCCC3)cc2F)c(Cl)nc2ncnn12)C(F)(F)F
IC50 [2]: 113 nM

C[C@H](Nc1c(-c2c(F)cc(OCCCCO)cc2F)c(Cl)nc2ncnn12)C(F)(F)F
Ratio IC50 [3]: 1.6 | IC50 [4]: 42 nM | IC50 [5]: 67 nM | Ratio IC50 [6]: 1.6 | IC50 [2]: 151 nM | IC50 [8]: 70 nM

C[C@H](Nc1c(-c2ccc(F)cc2F)c(Cl)nc2ncnn12)C(F)(F)F
IC50 [2]: 953 nM

C[C@H](Nc1c(-c2c(F)cc(OCCCO)cc2F)c(Cl)nc2ncnn12)C(F)(F)F
IC50 [2]: 67 nM

COc1cc2c(c(OC)c1OC)-c1ccc(OC)c(=O)cc1[C@@H](NC(C)=O)CC2
Activity [10]: inactive

C[C@H](Nc1c(-c2c(F)ccc(F)c2F)c(Cl)nc2ncnn12)C(F)(F)F
IC50 [2]: 183 nM

CCCCOc1cc(F)c(-c2c(Cl)nc3ncnn3c2N[C@@H](C)C(F)(F)F)c(F)c1
IC50 [2]: 1900 nM

C[C@H](Nc1c(-c2c(F)ccc(OCCCCN(C)C)c2F)c(Cl)nc2ncnn12)C(F)(F)F
IC50 [2]: 433 nM

C[C@H](Nc1c(-c2c(F)cc(OCCCCN(C)C)cc2F)c(Cl)nc2ncnn12)C(F)(F)F
IC50 [2]: 276 nM

C[C@H](Nc1c(-c2c(F)cc(OCCCN(C)C)cc2F)c(Br)nc2ncnn12)C(F)(F)F
IC50 [2]: 96 nM

C[C@H](Nc1c(-c2c(F)cc(NCCCN(C)C)cc2F)c(Cl)nc2ncnn12)C(F)(F)F
IC50 [2]: 719 nM

C[C@H](Nc1c(-c2c(F)cc(CCCCN(C)C)cc2F)c(Cl)nc2ncnn12)C(F)(F)F
IC50 [2]: 665 nM
